# Measured values: PubChem BioAssay
# Calls of active or inactive are those of the source.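 The calls were made as follows, unless noted: active = GFP response above 150% of the DMSO level; inconclusive = fewer than 70 events counted for a yeast strain; inactive = the rest.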
# Legend:
# [1] = RPL19A-GFP modulators, yeast TOR pathway, confirmation, cell-based, S. cerevisiae, flow cytometry, cherry picks, mother/daughter gates (AID 2270;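 active = GFP response below 50% of the DMSO control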); conditions: S. cerevisiae RPL19A-GFP strain, 3 h, at 10 µM, stronger effect = lower value, 100 = same GFP as DMSO wells
# [2] = LAP4-GFP expression modulators in yeast, confirmation, cell-based, cherry picks, flow cytometry, mother/daughter gates (AID 2271;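 active = GFP response above 150% of the DMSO control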;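 also: ratio of sample to DMSO plate mean so 100% equals DMSO level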); conditions: S. cerevisiae LAP4-GFP strain, 3 h, at 10 µM, stronger effect = higher value, 100 means same as DMSO control
# Outline: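 Measured by: GFP by flow cytometry. Test system: GFP-fusion yeast strain. Input: yeast cells seeded at OD600 of 0.2. Timing: 30 °C, 3 h compound incubation, rotating. Buffer or medium: synthetic complete medium for yeast. Benchmarks: DMSO-only negative wells, rapamycin 400 ng/mL positive wells. Compound: 10 µM single dose.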
# [3] = modulators of MEP2-GFP levels in yeast, confirmation, S. cerevisiae, flow cytometry GFP, cherry picks (AID 2272;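 active = GFP response above 150% of the DMSO control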;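 also: ratio of well signal to plate DMSO mean so 100% equals DMSO level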); conditions: S. cerevisiae MEP2-GFP strain, 3 h, at 10 µM, stronger effect = higher value
# [4] = AGP1-GFP expression modulators, hit retest, confirmation, cell-based, flow cytometry, S. cerevisiae, cherry picks (AID 2273);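 also: median GFP channel fluorescence over the whole cell population gate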; conditions: S. cerevisiae AGP1-GFP strain, 3 h, at 10 µM
# [5] = modulators of CIT2-GFP expression in yeast, confirmation, S. cerevisiae, GFP fusion, cherry picks, mother/daughter gates (AID 2274); conditions: S. cerevisiae CIT2-GFP strain, flow cytometry, 3 h, at 10 µM, stronger effect = higher value
# [6] = measured here: daughter cell gate
# [7] = measured here: mother cell gate
# [8] = measured here: daughter cell gate response
# [9] = measured here: mother cell gate response
Structure (SMILES),GFP response vs DMSO [1],"GFP response vs DMSO [1, 6]","GFP response vs DMSO [1, 7]",GFP response relative to DMSO [2],"GFP response relative to DMSO [2, 8]","GFP response relative to DMSO [2, 9]",GFP response vs DMSO [3],"GFP response, % of DMSO [4]","GFP response, % of DMSO [5]","GFP response, % of DMSO [5, 6]","GFP response, % of DMSO [5, 7]"
CCCCN(CCCC)S(=O)(=O)c1ccc(C(=O)Nc2nnc(COC)o2)cc1,106% (inactive),106%,103%,131% (inactive),140%,126%,149% (inactive),106% (inactive),100% (inactive),103%,101%
COc1cccc(CC(=O)OC(C)C(=O)Nc2ncc(Cl)cc2Cl)c1 (stereo unspecified),101% (inactive),99.8%,101%,96.2% (inactive),97.2%,97.2%,102% (inactive),91.1% (inactive),97.8% (inactive),98.1%,95.5%
Cc1c(NC(=O)Nc2ccc3c(c2)OCO3)c(=O)n(-c2ccccc2)n1C,99.3% (inactive),99.1%,99%,96.5% (inactive),96.5%,93.6%,99.5% (inactive),96.7% (inactive),96.4% (inactive),100%,95.6%
Cc1ccc(S(=O)(=O)c2ncccc2[N+](=O)[O-])cc1,92.2% (inactive),93.2%,89.1%,129% (inactive),123%,131%,105% (inactive),109% (inactive),94.4% (inactive),97.4%,91.9%
CCOC(=O)C1=C(c2ccccc2)NC(=S)NC1c1cc([N+](=O)[O-])ccc1OC (stereo unspecified),94% (inactive),92.6%,96.4%,97.9% (inactive),97.6%,97.2%,96.2% (inactive),95.2% (inactive),99.7% (inactive),101%,99.7%
COc1cccc2c1Oc1ncccc1N(C(=O)CCC(=O)NCc1cccc(C)c1)C2,98.4% (inactive),98.6%,99.2%,97.9% (inactive),97.6%,98.3%,100% (inactive),97.6% (inactive),105% (inactive),106%,104%
CC(C)c1nnc(NC(=O)c2nc(S(=O)(=O)Cc3ccc(F)cc3)ncc2Cl)s1,95.8% (inactive),96%,96.9%,101% (inactive),102%,99.5%,99.5% (inactive),102% (inactive),99.3% (inactive),100%,100%
COc1cccc2c1Oc1ncccc1N(C(=O)CCC(=O)NCc1ccc(F)cc1)C2,98% (inactive),98.1%,98.2%,101% (inactive),101%,99.3%,102% (inactive),96.6% (inactive),105% (inactive),105%,104%
O=S(=O)(c1ccc(C2CCCCC2)cc1)N1CCOCC1,92.4% (inactive),92.7%,90.1%,102% (inactive),97.5%,105%,105% (inactive),102% (inactive),100% (inactive),93.8%,101%
O=C1Nc2ccccc2C(=O)C1(Cl)Cc1ccccc1 (stereo unspecified),89.6% (inactive),91.9%,88.3%,132% (inactive),124%,134%,101% (inactive),102% (inactive),94.4% (inactive),95.8%,90.4%
CS(=O)(=O)c1nc(-c2ccccc2)cc(C(F)(F)F)n1,102% (inactive),105%,95.9%,192% (active),179%,189%,146% (inactive),102% (inactive),95.2% (inactive),101%,86.9%
O=c1[nH]n(Cc2ccccc2)c2ccccc12,97.6% (inactive),97.8%,97.8%,103% (inactive),102%,103%,102% (inactive),98.7% (inactive),96.4% (inactive),96.4%,94.5%
Nc1ccc2nc(-c3ccc(-c4nc5ccc(N)cc5[nH]4)cc3)[nH]c2c1,99.3% (inactive),100%,96.1%,111% (inactive),108%,94.4%,112% (inactive),99.1% (inactive),108% (inactive),92.3%,93.8%
O=S(=O)(c1ccccc1)c1ncc(C(F)(F)F)cc1O,96.5% (inactive),98.4%,94.8%,97.7% (inactive),97.5%,99.5%,110% (inactive),104% (inactive),101% (inactive),99.3%,102%
O=C(COc1ccc(OCc2ccccc2)cc1)NN=C1CCCC1,98% (inactive),98.4%,97.1%,107% (inactive),104%,109%,103% (inactive),99.5% (inactive),100% (inactive),101%,99.3%
N#Cc1ccc(Sc2ccccn2)c([N+](=O)[O-])c1,102% (inactive),101%,102%,102% (inactive),105%,103%,102% (inactive),97.8% (inactive),104% (inactive),99.7%,105%
